Assay results reported in PMC2805920 (Biochemical Journal, 2009).

Legend:
[1] = system: 130nt-RNA; experiment: EMSA, binding to 32P-labelled 130nt-RNA; set-up: species or system Trypanosoma cruzi; details: peptide 9 to 30 μM
Outline: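 The probe was a T7 transcript radiolabelled with [α-32P]UTP, gel-purified and desalted on Sephadex G-50. Probe (0.72 nM) was incubated with increasing peptide for 30 min at 37 °C. Peptide stocks were 500 μM in PBS with 30 μM ZnCl2. Gels were dried and phosphorimaged. Kd is the peptide concentration giving 50 % RNA bound, from a Hill-equation fit.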

[2] = system: 135nt-ssDNA; experiment: EMSA, binding to 32P-labelled 135nt-ssDNA; set-up: species or system Trypanosoma cruzi
[3] = system: 135bp-dsDNA; experiment: EMSA, binding to 32P-labelled 135bp-dsDNA; set-up: species or system Trypanosoma cruzi; details: peptide 0.9-30 μM
[4] = system: 29/mm29c DNA duplex; experiment: DNA-melting assay on mismatched duplex; type: biochemical; details: 1 μM peptide, 32P-29mer/mm29c duplex
Outline: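 A 32P-29mer and its complementary strand carrying four internal mismatches (mm29c) were annealed in water: 5 min at 95 °C, NaCl added to 50 mM, then slowly cooled to 22 °C. It was incubated 5 min at 25–55 °C, sampled every 5 °C into ice-cold tRNA/SDS/Ficoll stop mix, run on native 15 % PAGE and phosphorimaged.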

[5] = system: stable duplexes; details: read-out: Conc50, concentration required to reach the formation of 50% of stable duplexes as a measure of NAC activity; NO = no observed activity; cited from earlier work

Substance	RNA-binding affinity (in words) [1]	ssDNA-binding affinity (in words) [2]	dsDNA-binding affinity (in words) [3]	effect on the Tm of the mismatched DNA duplex (in words) [4]	EC50 [5]
LT……CPHCDSTLTGFSGLVSHCRSFHP [compound 5032]	complete loss of affinity	very low affinity	no affinity	does not have any influence on the Tm	> 30 µM
TVPPSAREEDVSPV…TLTRRRKEKC [compound 5030]	eliminated		complete loss of binding affinity	does not have any influence on the Tm	> 30 µM
